{"source": "ChEMBL document CHEMBL1142137", "about": "(Antimicrob Agents Chemother, 2007)", "key": {"[1]": {"test": "Cmax in leukopenic mouse with renal failure at 7 mg/kg, sc after 0.5 hrs", "assay_type": "ADME, organism-based", "design": "dose 7 mg/kg, route subcutaneous", "conditions": "in vivo"}, "[2]": {"test": "AUC in leukopenic mouse with renal failure at 25 mg/kg, sc", "assay_type": "ADME, organism-based", "design": "dose 25 mg/kg, route subcutaneous", "conditions": "plasma", "procedure,_shortened": "(§1)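 Uninfected female Swiss mice (6-7 weeks) made leukopenic with cyclophosphamide (150 mg/kg i.p. […] from 4 days pre-challenge) and given uranyl nitrate 6 mg/kg i.p. once, 4 days earlier. […] AUC0-24 by trapezoid method from one-compartment fit.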"}, "Mus musculus [3]": {"tested_on": "Mus musculus", "test": "T>MIC in leukopenic mouse with renal failure at 25 mg/kg, sc", "assay_type": "ADME, organism-based", "design": "dose 25 mg/kg, route subcutaneous", "conditions": "in vivo"}, "[4]": {"test": "Half life in leukopenic mouse with renal failure at 7 mg/kg, sc", "assay_type": "ADME, organism-based", "design": "dose 7 mg/kg, route subcutaneous", "conditions": "in vivo", "procedure,_shortened": "(§2)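 Terminal t1/2 = ln 2/kel, kel from least-squares slope of linear portions of log concentration-time curve; data fitted to one-compartment open model, zero-order absorption, first-order elimination.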"}, "[5]": {"test": "AUC in leukopenic mouse with renal failure at 7 mg/kg, sc", "assay_type": "ADME, organism-based", "design": "dose 7 mg/kg, route subcutaneous", "conditions": "plasma", "procedure,_shortened": "as §1"}, "Streptococcus pneumoniae [6]": {"tested_on": "Streptococcus pneumoniae", "test": "Antibacterial activity against penicillin-susceptible Streptococcus pneumoniae P-52181"}, "Mus musculus [7]": {"tested_on": "Mus musculus", "test": "Effect on survival of Swiss mouse infected with penicillin-resistant Streptococcus pneumoniae P-54988 at 15 mg/kg, sc", "assay_type": "functional", "conditions": "route subcutaneous", "procedure,_shortened": "(§3)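 Female Swiss albino mice, 6-7 weeks old, made leukopenic with cyclophosphamide 150 mg/kg ip daily ×3 from 4 days before challenge. Renal failure from one uranyl nitrate 6 mg/kg ip dose 4 days before challenge. Intratracheal inoculum of ~10^7 log-phase CFU under pentobarbital. […] 12-15 mice/group; deaths recorded daily for 10 days; Mantel-Haenszel comparison.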"}, "Streptococcus pneumoniae [8]": {"tested_on": "Streptococcus pneumoniae", "test": "Antibacterial activity against penicillin-resistant Streptococcus pneumoniae P-15986", "assay_type": "functional", "procedure,_shortened": "(§4)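 Tube dilution in Mueller-Hinton infusion broth with 5% sterile horse serum, using twofold antibiotic dilutions. Tubes were incubated 18 h at 37°C in 10% CO2-air. MIC was the lowest concentration with no turbidity visible to the naked eye.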"}, "Mus musculus [9]": {"tested_on": "Mus musculus", "test": "Effect on survival of Swiss mouse infected with penicillin-resistant Streptococcus pneumoniae P-12698 at 15 mg/kg, sc", "assay_type": "functional", "conditions": "route subcutaneous", "procedure,_shortened": "as §3"}, "[10]": {"test": "Half life in human at 1 g, po", "assay_type": "ADME, organism-based", "conditions": "in vivo"}, "[11]": {"test": "AUC in human at 1 g, po", "assay_type": "ADME, organism-based", "conditions": "plasma"}, "[12]": {"test": "Half life in leukopenic mouse with renal failure at 15 mg/kg, sc", "assay_type": "ADME, organism-based", "design": "dose 15 mg/kg, route subcutaneous", "conditions": "in vivo", "procedure,_shortened": "as §2"}, "Streptococcus pneumoniae [13]": {"tested_on": "Streptococcus pneumoniae", "test": "Antibacterial activity against penicillin-resistant Streptococcus pneumoniae P-12698", "assay_type": "functional", "procedure,_shortened": "as §4"}, "[14]": {"test": "AUC in leukopenic mouse with renal failure at 15 mg/kg, sc", "assay_type": "ADME, organism-based", "design": "dose 15 mg/kg, route subcutaneous", "conditions": "plasma", "procedure,_shortened": "as §1"}, "[15]": {"test": "Cmax in human at 1 g, po after 0.5 hrs", "assay_type": "ADME, organism-based", "design": "dose 1 g, route oral", "conditions": "in vivo"}, "Mus musculus [16]": {"tested_on": "Mus musculus", "test": "Effect on survival of Swiss mouse infected with penicillin-resistant Streptococcus pneumoniae P-15986 at 15 mg/kg, sc", "assay_type": "functional", "conditions": "route subcutaneous", "procedure,_shortened": "as §3"}, "Mus musculus [17]": {"tested_on": "Mus musculus", "test": "Effect on survival of Swiss mouse infected with penicillin-susceptible Streptococcus pneumoniae P-52181 at 15 mg/kg, sc"}, "Mus musculus [18]": {"tested_on": "Mus musculus", "test": "T>MIC in leukopenic mouse with renal failure at 7 mg/kg, sc", "assay_type": "ADME, organism-based", "design": "dose 7 mg/kg, route subcutaneous", "conditions": "in vivo"}, "[19]": {"test": "Half life in leukopenic mouse with renal failure at 25 mg/kg, sc", "assay_type": "ADME, organism-based", "design": "dose 25 mg/kg, route subcutaneous", "conditions": "in vivo", "procedure,_shortened": "as §2"}, "Streptococcus pneumoniae [20]": {"tested_on": "Streptococcus pneumoniae", "test": "Antibacterial activity against penicillin-resistant Streptococcus pneumoniae P-54988", "assay_type": "functional", "procedure,_shortened": "as §4"}, "[21]": {"test": "Cmax in leukopenic mouse with renal failure at 15 mg/kg, sc after 0.5 hrs", "assay_type": "ADME, organism-based", "design": "dose 15 mg/kg, route subcutaneous", "conditions": "in vivo"}, "[22]": {"test": "Cmax in leukopenic mouse with renal failure at 25 mg/kg, sc after 0.5 hrs", "assay_type": "ADME, organism-based", "design": "dose 25 mg/kg, route subcutaneous", "conditions": "in vivo"}, "Mus musculus [23]": {"tested_on": "Mus musculus", "test": "Effect on survival of Swiss mouse infected with penicillin-resistant Streptococcus pneumoniae P-12698 at 25 mg/kg, sc", "assay_type": "functional", "conditions": "route subcutaneous", "procedure,_shortened": "as §3"}, "Mus musculus [24]": {"tested_on": "Mus musculus", "test": "T>MIC in leukopenic mouse with renal failure at 15 mg/kg, sc", "assay_type": "ADME, organism-based", "design": "dose 15 mg/kg, route subcutaneous", "conditions": "in vivo"}}, "data": [{"smiles": "CC1(C)S[C@@H]2[C@H](NC(=O)[C@H](N)c3ccc(O)cc3)C(=O)N2[C@H]1C(=O)O", "note": "[AMOXICILLIN]", "values": [{"measurement": "Cmax", "setting": "[1]", "result": 13000, "unit": "ng/mL"}, {"measurement": "AUC", "setting": "[2]", "result": 227000, "unit": "ng·h/mL"}, {"measurement": "T>MIC", "setting": "Mus musculus [3]", "result": 8, "unit": "h"}, {"measurement": "half-life", "setting": "[4]", "result": 1.6, "unit": "h"}, {"measurement": "AUC", "setting": "[5]", "result": 46000, "unit": "ng·h/mL"}, {"measurement": "MIC", "setting": "Streptococcus pneumoniae [6]", "result": 0.03, "unit": "µg/mL"}, {"measurement": "survival at 15 mg/kg", "setting": "Mus musculus [7]", "result": 81, "unit": "%"}, {"measurement": "MIC", "setting": "Streptococcus pneumoniae [8]", "result": 4, "unit": "µg/mL"}, {"measurement": "survival at 15 mg/kg", "setting": "Mus musculus [9]", "result": 50, "unit": "%"}, {"measurement": "half-life", "setting": "[10]", "result": 1.5, "unit": "h"}, {"measurement": "AUC", "setting": "[11]", "result": 68000, "unit": "ng·h/mL"}, {"measurement": "half-life", "setting": "[12]", "result": 1.6, "unit": "h"}, {"measurement": "MIC", "setting": "Streptococcus pneumoniae [13]", "result": 2, "unit": "µg/mL"}, {"measurement": "AUC", "setting": "[14]", "result": 80000, "unit": "ng·h/mL"}, {"measurement": "Cmax", "setting": "[15]", "result": 19000, "unit": "ng/mL"}, {"measurement": "survival at 15 mg/kg", "setting": "Mus musculus [16]", "result": 82, "unit": "%"}, {"measurement": "survival at 15 mg/kg", "setting": "Mus musculus [17]", "result": 83, "unit": "%"}, {"measurement": "T>MIC", "setting": "Mus musculus [18]", "result": 4, "unit": "h"}, {"measurement": "half-life", "setting": "[19]", "result": 1.7, "unit": "h"}, {"measurement": "MIC", "setting": "Streptococcus pneumoniae [20]", "result": 2, "unit": "µg/mL"}, {"measurement": "Cmax", "setting": "[21]", "result": 28000, "unit": "ng/mL"}, {"measurement": "Cmax", "setting": "[22]", "result": 85000, "unit": "ng/mL"}, {"measurement": "survival at 25 mg/kg", "setting": "Mus musculus [23]", "result": 57, "unit": "%"}, {"measurement": "T>MIC", "setting": "Mus musculus [24]", "result": 4, "unit": "h"}]}]}
